Measurements: article PMC7233462 (Cell reports, 2019)

Experiments:
PpKAI2-like C [1] = biological target: T1, PpKAI2-like C (Physcomitrium patens, UniProt A9SKF7); assay: Differential scanning fluorimetry; type: binding, Physcomitrella patens
PpKAI2-like D [2] = assay: Differential scanning fluorimetry; type: binding, Physcomitrella patens
PpKAI2-like E [3] = assay: Differential scanning fluorimetry; type: binding, Physcomitrella patens
PpKAI2-like C [4] = biological target: T1, PpKAI2-like C; type: biochemical, Physcomitrella patens; details: 1 μM PpKAI2-like C, 1 mM substrate, 3 h, room temperature
PpKAI2-like D [5] = type: biochemical, Physcomitrella patens; details: 1 μM PpKAI2-like D, 1 mM substrate, 3 h, room temperature
PpKAI2-like E [6] = type: biochemical, Physcomitrella patens; details: 1 μM PpKAI2-like E, 1 mM substrate, 3 h, room temperature
PpKAI2-like C [7] = biological target: T1, PpKAI2-like C; assay: Mass spectrometry of protein for D ring modification; type: biochemical, Physcomitrella patens; details: PpKAI2-like C incubated with ligand
PpKAI2-like D [8] = assay: as above; type: biochemical, Physcomitrella patens; details: PpKAI2-like D incubated with ligand
PpKAI2-like E [9] = assay: as above; type: biochemical, Physcomitrella patens; details: PpKAI2-like E incubated with ligand
PpKAI2-like H [10] = biological target: T2, PpKAI2-like H (Physcomitrium patens, UniProt A9SG07); assay: Fluorescence-based equilibrium microdialysis, KAR1 binding; parameters: species or system Physcomitrella patens
PpKAI2-like K = assay: as above; parameters: species or system Physcomitrella patens
PpKAI2-like L = assay: as above; parameters: species or system Physcomitrella patens
PpKAI2-like C [11] = biological target: T1, PpKAI2-like C; assay: as above; parameters: species or system Physcomitrella patens
PpKAI2-like D [12] = assay: as above; parameters: species or system Physcomitrella patens
PpKAI2-like E [13] = assay: as above; parameters: species or system Physcomitrella patens
PpKAI2-like B = assay: as above; parameters: species or system Physcomitrella patens
[14] = system: PpKAI2-like E SDIDSM166TDIHDE; assay: as above; parameters: species or system Physcomitrella patens; details: loop-swap PpKAI2-like E SDIDSM166TDIHDE
[15] = system: PpKAI2-like H TDIHDE167SDIDSM; assay: as above; parameters: species or system Physcomitrella patens; details: loop-swap PpKAI2-like H TDIHDE167SDIDSM
AtKAI2 = details: read-out: published affinity, ref Guo et al., 2013; cited from earlier work
[16] = system: Physcomitrella caulonema growth; details: ref Hoffmann et al., 2014; cited from earlier work
PpKAI2-like E S166A = biological target: T3, PpKAI2-like E S166A (Physcomitrium patens, UniProt A9ST85, S166A); assay: Isothermal titration calorimetry of; type: binding, Physcomitrella patens
T3 sequence (A9ST85 1-270 S166A): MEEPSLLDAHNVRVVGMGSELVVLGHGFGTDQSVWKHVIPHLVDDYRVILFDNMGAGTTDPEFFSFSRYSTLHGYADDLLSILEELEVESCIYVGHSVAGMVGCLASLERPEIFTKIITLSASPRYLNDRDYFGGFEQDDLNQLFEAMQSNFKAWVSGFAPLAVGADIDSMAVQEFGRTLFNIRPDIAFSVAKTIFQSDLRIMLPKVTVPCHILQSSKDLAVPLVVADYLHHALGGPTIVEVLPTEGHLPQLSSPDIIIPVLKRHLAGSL
How it was run: (§1)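 GST-fused protein (wild-type or point mutant) was expressed in E. coli BL21-CodonPlus-RIL, HRV3-cleaved on glutathione resin, then size-excluded in 20 mM Tris-HCl, 30 mM NaCl, 1 mM TCEP, pH 7.7. Protein at 1800 μM was titrated into 40 μM racemic GR24 over 20 injections spaced 240 s apart. Data were fitted to a one-site binding model.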

[17] = biological target: PpKAI2-like E S166D S170D; assay: Isothermal titration calorimetry of; type: binding, Physcomitrella patens; details: ITC
How it was run: as §1

PpKAI2-like H [18] = biological target: T2, PpKAI2-like H; assay: Differential scanning fluorimetry; type: binding, Physcomitrella patens; details: PpKAI2-like H wild-type
[19] = system: PpKAI2-like E SDIDSM166TDIHDE; assay: Differential scanning fluorimetry; type: binding, Physcomitrella patens; details: loop-swap PpKAI2-like E SDIDSM166TDIHDE
[20] = system: PpKAI2-like H TDIHDE167SDIDSM; assay: Differential scanning fluorimetry; type: binding, Physcomitrella patens; details: loop-swap PpKAI2-like H TDIHDE167SDIDSM
D14 = details: Arabidopsis D14; ref Zhao et al., 2013; cited from earlier work
DAD2 = details: Petunia paralog DAD2; ref Hamiaux et al., 2012; cited from earlier work

## (+)-5-deoxystrigol
PpKAI2-like C [1]
  change of protein melting point (DSF): unable to detect a change in melting points
PpKAI2-like D [2]
  change of protein melting point (DSF): unable to detect a change in melting points
PpKAI2-like E [3]
  change of protein melting point (DSF): unable to detect a change in melting points
PpKAI2-like C [4]
  degradation of intact substrate mass: did not observe any effect
PpKAI2-like D [5]
  degradation of intact substrate mass: did not observe any effect
PpKAI2-like E [6]
  degradation of intact substrate mass: did not observe any effect
PpKAI2-like C [7]
  D ring modification of active site histidine: unable to detect the modification
PpKAI2-like D [8]
  D ring modification of active site histidine: unable to detect the modification
PpKAI2-like E [9]
  D ring modification of active site histidine: unable to detect the modification

## Cc1c2ccocc-2oc1=O [KAR1]
PpKAI2-like H [10]
  Kd: 6.7 µM
PpKAI2-like K
  Kd: 7.7 µM
PpKAI2-like L
  Kd: 5.2 µM
PpKAI2-like C [11]
  KAR1 binding: unable to detect KAR1 binding
PpKAI2-like D [12]
  KAR1 binding: unable to detect KAR1 binding
PpKAI2-like E [13]
  KAR1 binding: unable to detect KAR1 binding
PpKAI2-like B
  KAR1 binding: do not bind
[14]
  KAR1 binding: weak binding
[15]
  KAR1 binding: lost KAR1 binding ability
AtKAI2
  Kd: 9 µM
[16]
  effect on Physcomitrella caulonema growth: not found any effect

## (−)-4-deoxyorobanchol
PpKAI2-like C [1]
  change of protein melting point (DSF): unable to detect a change in melting points
PpKAI2-like D [2]
  change of protein melting point (DSF): unable to detect a change in melting points
PpKAI2-like E [3]
  change of protein melting point (DSF): unable to detect a change in melting points

## CC1=CC(O/C=C2/C(=O)OC3c4ccccc4CC23)OC1=O (racemic) [(±)-GR24]
PpKAI2-like E S166A
  Kd: 81 µM
[17]
  binding of (±)-GR24: unable to detect binding
PpKAI2-like C [1]
  change of protein melting point (DSF): destabilization
PpKAI2-like D [2]
  change of protein melting point (DSF): destabilization
PpKAI2-like E [3]
  change of protein melting point (DSF): strongest shift of the protein melting point
PpKAI2-like H [18]
  binding / interaction (DSF): no binding observed
[19]
  affinity (DSF): reduced compared to wild-type
[20]
  affinity (DSF): weak affinity
D14
  turnover rate: 1 (±)-GR24 molecule/3 min
DAD2
  turnover rate: 3 (±)-GR24 molecules/hr

## (−)-5-deoxystrigol
PpKAI2-like C [1]
  change of protein melting point (DSF): absolute preference
PpKAI2-like D [2]
  change of protein melting point (DSF): absolute preference
PpKAI2-like E [3]
  change of protein melting point (DSF): absolute preference
PpKAI2-like H [18]
  binding / interaction (DSF): no binding observed
[19]
  affinity (DSF): reduced compared to wild-type
[20]
  affinity (DSF): weak affinity
PpKAI2-like C [4]
  degradation of intact substrate mass: loss of intact (−)-5-deoxystrigol mass
PpKAI2-like D [5]
  degradation of intact substrate mass: loss of intact (−)-5-deoxystrigol mass
PpKAI2-like E [6]
  degradation of intact substrate mass: loss of intact (−)-5-deoxystrigol mass
PpKAI2-like C [7]
  D ring modification of active site histidine: 96 Da mass of the D ring to be attached to the active site histidines
PpKAI2-like D [8]
  D ring modification of active site histidine: 96 Da mass of the D ring to be attached to the active site histidines
PpKAI2-like E [9]
  D ring modification of active site histidine: 96 Da mass of the D ring to be attached to the active site histidines

## (+)-4-deoxyorobanchol
PpKAI2-like C [1]
  change of protein melting point (DSF): unable to detect a change in melting points
PpKAI2-like D [2]
  change of protein melting point (DSF): unable to detect a change in melting points
PpKAI2-like E [3]
  change of protein melting point (DSF): unable to detect a change in melting points

## CC1=CC(O/C=C(C)\C=C\C2=C(C)CCCC2(C)C)OC1=O (racemic) [rac-carlactone]
PpKAI2-like C [1]
  change of protein melting point (DSF): unable to detect any interaction
PpKAI2-like D [2]
  change of protein melting point (DSF): unable to detect any interaction
PpKAI2-like E [3]
  change of protein melting point (DSF): unable to detect any interaction
PpKAI2-like H [18]
  binding / interaction (DSF): unable to detect any interaction
